{"source": "ChEMBL document CHEMBL4699441", "about": "“Identification and Preclinical Evaluation of the Bicyclic Pyrimidine γ-Secretase Modulator BMS-932481” (ACS Med Chem Lett, 2019)", "key": {"[1]": {"assay": "Cardiotoxicity in unconscious telemeterized rabbit assessed as change in QTcf time at 3 mg/kg", "format": "toxicity, organism-based, Oryctolagus cuniculus", "conditions": "in vivo"}, "[2]": {"assay": "Toxicity in Beagle dog assessed as changes in bilirubin level at 300 mg/kg, po", "format": "organism-based, Canis lupus familiaris", "conditions": "in vivo", "in_short": "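Dogs given a single acute oral dose of 300 mg/kg; bilirubin and other clinical pathology assessed; Cmax and AUC measured.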"}, "[3]": {"molecular_target": "T1, Solute carrier organic anion transporter family member 1B1 (Homo sapiens, UniProt Q9Y6L6)", "T1 sequence (Q9Y6L6 whole entry)": "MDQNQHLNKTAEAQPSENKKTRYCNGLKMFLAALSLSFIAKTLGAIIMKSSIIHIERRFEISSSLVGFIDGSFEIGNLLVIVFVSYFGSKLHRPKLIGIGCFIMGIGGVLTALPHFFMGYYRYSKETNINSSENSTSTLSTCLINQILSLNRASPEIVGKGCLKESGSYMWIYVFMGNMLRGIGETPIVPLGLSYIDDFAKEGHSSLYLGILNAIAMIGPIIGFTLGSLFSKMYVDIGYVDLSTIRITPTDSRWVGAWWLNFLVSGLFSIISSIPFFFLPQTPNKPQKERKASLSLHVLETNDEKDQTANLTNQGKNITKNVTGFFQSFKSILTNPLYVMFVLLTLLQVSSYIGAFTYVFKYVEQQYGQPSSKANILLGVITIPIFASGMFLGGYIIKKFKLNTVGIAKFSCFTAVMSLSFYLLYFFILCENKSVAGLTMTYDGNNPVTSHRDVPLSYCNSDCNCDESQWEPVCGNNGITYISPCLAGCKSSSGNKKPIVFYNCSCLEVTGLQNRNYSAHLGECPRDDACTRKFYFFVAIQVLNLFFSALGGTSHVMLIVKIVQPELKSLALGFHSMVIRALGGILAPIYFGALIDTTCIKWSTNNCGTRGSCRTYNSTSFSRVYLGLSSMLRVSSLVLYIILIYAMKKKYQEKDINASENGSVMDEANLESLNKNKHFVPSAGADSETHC", "assay": "Inhibition of OATP1B1 (unknown origin)", "format": "ADME"}, "[4]": {"assay": "Aqueous solubility of the compound at pH 1", "format": "physicochemical", "conditions": "buffer"}, "[5]": {"assay": "Toxicity in rat assessed as stress at 100 mg/kg, po administered for 2 week", "format": "organism-based", "conditions": "in vivo, 336 h, time 2 weeks"}, "[6]": {"assay": "Aqueous solubility of the compound at pH 6.5", "format": "physicochemical", "conditions": "buffer"}, "[7]": {"assay": "Fraction unbound in Beagle dog plasma measured after 24 hrs by LC-MS/MS analysis", "format": "ADME, cell-free, Canis lupus familiaris"}, "[8]": {"assay": "Volume of steady state distribution in Beagle dog at 1 mg/kg, iv measured up to 24 hrs by LC-MS/MS analysis", "format": "ADME, organism-based, Canis lupus familiaris", "conditions": "in vivo", "in_short": "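Male Beagle dog or male cynomolgus monkey; 1 mg/kg as 5 min iv infusion in 9:1 PEG:EtOH; n = 3; volume of distribution at steady state.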"}, "[9]": {"molecular_target": "T2, Cytochrome P450 2B6 (Homo sapiens, UniProt P20813)", "T2 sequence (P20813 whole entry)": "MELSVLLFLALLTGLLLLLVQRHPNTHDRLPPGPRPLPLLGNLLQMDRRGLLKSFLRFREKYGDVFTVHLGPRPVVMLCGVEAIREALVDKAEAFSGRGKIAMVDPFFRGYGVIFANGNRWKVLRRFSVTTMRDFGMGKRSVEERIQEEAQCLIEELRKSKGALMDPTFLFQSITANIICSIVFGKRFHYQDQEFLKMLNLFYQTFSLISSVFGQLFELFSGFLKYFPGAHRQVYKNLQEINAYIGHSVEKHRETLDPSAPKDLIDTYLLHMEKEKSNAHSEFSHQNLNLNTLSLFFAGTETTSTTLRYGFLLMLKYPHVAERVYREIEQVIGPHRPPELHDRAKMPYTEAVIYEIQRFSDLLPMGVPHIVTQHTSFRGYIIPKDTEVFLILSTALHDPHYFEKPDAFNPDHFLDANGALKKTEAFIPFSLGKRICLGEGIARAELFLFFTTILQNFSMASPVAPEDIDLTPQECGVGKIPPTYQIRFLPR", "assay": "Inhibition of CYP2B6 in human liver microsomes", "format": "ADME"}, "[10]": {"assay": "Plasma concentration in Harlan Sprague-Dawley rat at 10 mg/kg, po measured after 5 hrs", "format": "ADME, organism-based"}, "[11]": {"assay": "Toxicity in rat assessed as reduction in food consumption at 100 mg/kg, po administered for 2 week", "format": "organism-based", "conditions": "in vivo, 336 h, time 2 weeks"}, "[12]": {"tested_on": "Brain", "assay": "Antialzheimer activity in rat brain assessed as reduction in amyloid beta (1 to 42) AUC at 10 mg/kg measured after 24 hrs relative to control", "format": "functional", "set-up": "scale not given: the % may be the effect or the level left", "in_short": "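Rats dosed orally; brain Aβ1-42 followed over 24 h, and the reduction in brain Aβ1-42 AUC integrated over 0–24 h was fitted to an indirect response PK/PD model.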"}, "[13]": {"molecular_target": "Voltage-gated inwardly rectifying potassium channel KCNH2 (Homo sapiens, UniProt Q12809)", "sequence (Q12809 whole entry)": "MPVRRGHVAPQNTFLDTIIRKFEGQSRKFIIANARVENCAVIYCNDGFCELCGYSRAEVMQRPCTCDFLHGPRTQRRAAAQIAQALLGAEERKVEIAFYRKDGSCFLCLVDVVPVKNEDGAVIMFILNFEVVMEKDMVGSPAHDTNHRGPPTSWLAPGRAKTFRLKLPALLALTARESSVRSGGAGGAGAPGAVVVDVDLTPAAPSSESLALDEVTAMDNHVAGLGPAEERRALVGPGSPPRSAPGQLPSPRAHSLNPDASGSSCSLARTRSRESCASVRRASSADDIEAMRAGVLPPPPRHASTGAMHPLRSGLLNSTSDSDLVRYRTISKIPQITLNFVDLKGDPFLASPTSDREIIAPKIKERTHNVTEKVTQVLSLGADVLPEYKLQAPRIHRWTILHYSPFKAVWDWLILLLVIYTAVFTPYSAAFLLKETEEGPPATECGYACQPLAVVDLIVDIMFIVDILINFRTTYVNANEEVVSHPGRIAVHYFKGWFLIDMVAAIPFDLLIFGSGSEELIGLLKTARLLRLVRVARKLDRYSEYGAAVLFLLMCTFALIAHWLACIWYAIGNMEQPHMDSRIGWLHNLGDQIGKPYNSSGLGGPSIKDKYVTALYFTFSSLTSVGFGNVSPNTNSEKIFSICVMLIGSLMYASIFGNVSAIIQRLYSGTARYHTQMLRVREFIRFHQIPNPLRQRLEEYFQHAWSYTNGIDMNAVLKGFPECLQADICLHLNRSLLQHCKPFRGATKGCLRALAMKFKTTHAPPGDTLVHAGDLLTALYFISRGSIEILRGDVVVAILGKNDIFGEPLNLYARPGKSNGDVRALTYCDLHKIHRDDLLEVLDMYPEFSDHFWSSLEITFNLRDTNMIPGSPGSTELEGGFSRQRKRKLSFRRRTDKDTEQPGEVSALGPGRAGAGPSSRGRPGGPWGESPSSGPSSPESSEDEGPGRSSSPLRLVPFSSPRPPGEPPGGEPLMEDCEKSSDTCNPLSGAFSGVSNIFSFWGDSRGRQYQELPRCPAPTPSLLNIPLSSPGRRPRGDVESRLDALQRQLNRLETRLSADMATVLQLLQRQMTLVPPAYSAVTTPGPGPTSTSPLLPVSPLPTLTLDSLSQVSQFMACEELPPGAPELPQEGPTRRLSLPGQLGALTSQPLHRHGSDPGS", "assay": "Inhibition of human ERG by patch clamp method"}, "[14]": {"assay": "Induction of CYP3A4 mRNA expression in human hepatocytes at 3.3 to 10 uM relative to control", "format": "ADME, cell-based, Hepatocyte", "conditions": "dose 3.3-10 µM"}, "[15]": {"tested_on": "H4", "assay": "Inhibition of amyloid beta (1 to 40) secretion in human H4 cells overexpressing APP incubated for 24 hrs by MALDI-TOF mass spectrometric analysis", "format": "functional, cell-based"}, "[16]": {"molecular_target": "T3, Cytochrome P450 1A2 (Homo sapiens, UniProt P05177)", "T3 sequence (P05177 whole entry)": "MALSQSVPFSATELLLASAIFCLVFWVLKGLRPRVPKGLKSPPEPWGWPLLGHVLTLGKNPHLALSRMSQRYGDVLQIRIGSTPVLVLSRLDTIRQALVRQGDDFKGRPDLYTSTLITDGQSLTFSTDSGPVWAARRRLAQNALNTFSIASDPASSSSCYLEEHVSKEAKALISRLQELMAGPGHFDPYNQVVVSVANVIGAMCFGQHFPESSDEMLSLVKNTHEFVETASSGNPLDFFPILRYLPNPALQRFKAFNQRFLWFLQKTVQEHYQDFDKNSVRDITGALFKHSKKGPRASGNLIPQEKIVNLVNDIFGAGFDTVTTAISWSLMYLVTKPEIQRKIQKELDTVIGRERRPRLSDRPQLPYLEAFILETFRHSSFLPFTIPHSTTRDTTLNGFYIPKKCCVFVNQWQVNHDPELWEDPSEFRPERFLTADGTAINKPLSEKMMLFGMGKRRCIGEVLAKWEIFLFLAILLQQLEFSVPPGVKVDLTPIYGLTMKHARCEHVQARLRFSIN", "assay": "Inhibition of CYP1A2 in human liver microsomes", "format": "ADME"}, "[17]": {"assay": "Dissociation constant, pKa of compound", "format": "physicochemical"}, "[18]": {"molecular_target": "Cytochrome P450 2D6 (Homo sapiens, UniProt P10635)", "sequence (P10635 whole entry)": "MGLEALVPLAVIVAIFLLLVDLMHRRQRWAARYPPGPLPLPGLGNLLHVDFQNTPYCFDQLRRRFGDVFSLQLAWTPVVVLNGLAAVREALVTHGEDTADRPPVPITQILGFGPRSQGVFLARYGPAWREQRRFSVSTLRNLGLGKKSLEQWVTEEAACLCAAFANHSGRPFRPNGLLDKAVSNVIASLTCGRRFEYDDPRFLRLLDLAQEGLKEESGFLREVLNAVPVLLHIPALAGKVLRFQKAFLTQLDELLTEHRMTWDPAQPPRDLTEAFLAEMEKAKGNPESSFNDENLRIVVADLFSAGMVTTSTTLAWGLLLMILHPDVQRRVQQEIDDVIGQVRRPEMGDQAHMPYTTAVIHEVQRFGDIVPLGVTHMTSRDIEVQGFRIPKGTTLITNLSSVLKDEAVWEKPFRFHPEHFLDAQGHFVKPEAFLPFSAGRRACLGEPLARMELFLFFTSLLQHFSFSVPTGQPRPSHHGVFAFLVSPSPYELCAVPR", "assay": "Inhibition of CYP2D6 in human liver microsomes", "format": "ADME"}}, "note": "Active and inactive are the calls of the source. The rule behind the calls is not given here."}
{"smiles": "CNc1nc(Nc2ccc(-n3cnc(C)n3)c(OC)c2)nc2c1CC[C@H]2c1ccc(F)cc1", "values": [{"measurement": "Activity", "setting": "[1]", "result": "Non-Toxic"}, {"measurement": "Activity", "setting": "[2]", "result": "Non-Toxic"}, {"measurement": "IC50", "setting": "[3]", "result": 0.066, "unit": "µM"}, {"measurement": "solubility", "setting": "[4]", "result": 19, "unit": "µg/mL"}, {"measurement": "Activity", "setting": "[5]", "result": "Non-Toxic"}, {"measurement": "solubility", "setting": "[6]", "result": 0.1, "unit": "µg/mL"}, {"measurement": "Fu", "setting": "[7]", "result": 0.8, "unit": "%"}, {"measurement": "Vdss", "setting": "[8]", "result": 6.1, "unit": "L/kg"}, {"measurement": "IC50", "setting": "[9]", "result": "> 40", "unit": "µM"}, {"measurement": "concentration at 5 h", "setting": "[10]", "result": 1400, "unit": "nM"}, {"measurement": "Activity", "setting": "[11]", "result": "Non-Toxic"}, {"measurement": "Activity", "setting": "[12]", "result": 66, "unit": "%"}, {"measurement": "IC50", "setting": "[13]", "result": 1.2, "unit": "µM"}, {"measurement": "Activity", "setting": "[14]", "result": 36, "unit": "%"}, {"measurement": "inhibition", "setting": "[15]", "result": "Active"}, {"measurement": "IC50", "setting": "[16]", "result": "> 40", "unit": "µM"}, {"measurement": "pKa", "setting": "[17]", "result": 2}, {"measurement": "IC50", "setting": "[18]", "result": 18, "unit": "µM"}]}
